Laboratory results taken from ChEMBL document CHEMBL2150896, “Discovery of LASSBio-772, a 1,3-benzodioxole N-phenylpiperazine derivative with potent alpha 1A/D-adrenergic receptor blocking properties” (Eur J Med Chem, 2011).
The source made the active and inactive calls. The calls are words filed in the database; no cut-off is given here.

Assays:
[1] = target: T1, Alpha-1A adrenergic receptor (Oryctolagus cuniculus) (UniProt O02824); test: Binding affinity to rabbit aorta adrenergic alpha1A receptor assessed as inhibition of phenylephrine-induced constriction after 30 mins
T1 sequence (whole entry): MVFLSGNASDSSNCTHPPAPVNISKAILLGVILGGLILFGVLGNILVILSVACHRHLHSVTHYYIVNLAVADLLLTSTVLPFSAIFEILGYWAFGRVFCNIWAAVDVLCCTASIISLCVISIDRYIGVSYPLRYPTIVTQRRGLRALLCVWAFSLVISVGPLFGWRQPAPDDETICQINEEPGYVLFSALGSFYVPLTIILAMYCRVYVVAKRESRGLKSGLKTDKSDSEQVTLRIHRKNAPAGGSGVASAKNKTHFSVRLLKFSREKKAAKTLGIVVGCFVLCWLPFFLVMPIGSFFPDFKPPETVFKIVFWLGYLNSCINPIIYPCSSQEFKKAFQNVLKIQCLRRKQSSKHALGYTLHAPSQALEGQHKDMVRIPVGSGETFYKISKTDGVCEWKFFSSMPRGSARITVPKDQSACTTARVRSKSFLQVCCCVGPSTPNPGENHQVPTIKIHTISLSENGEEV
Summary of the method: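 Rabbit aortic rings (3–4 mm) held in organ bath under 20 mN resting tension, equilibrated 30 min. Cumulative phenylephrine curves (5 × 10⁻⁹–5 × 10⁻⁴ M) run without or with 30 μM antagonist after 30 min preincubation. EC50 from non-linear sigmoidal fit per experiment; concentration ratio r gives KB via Schild equation r − 1 = [B]/KB. Mean ± S.E.M of 4–6 experiments.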

[2] = target: T2, Alpha-1D adrenergic receptor (Rattus norvegicus) (UniProt P23944); conditions: Thoracic aorta
T2 sequence (whole entry): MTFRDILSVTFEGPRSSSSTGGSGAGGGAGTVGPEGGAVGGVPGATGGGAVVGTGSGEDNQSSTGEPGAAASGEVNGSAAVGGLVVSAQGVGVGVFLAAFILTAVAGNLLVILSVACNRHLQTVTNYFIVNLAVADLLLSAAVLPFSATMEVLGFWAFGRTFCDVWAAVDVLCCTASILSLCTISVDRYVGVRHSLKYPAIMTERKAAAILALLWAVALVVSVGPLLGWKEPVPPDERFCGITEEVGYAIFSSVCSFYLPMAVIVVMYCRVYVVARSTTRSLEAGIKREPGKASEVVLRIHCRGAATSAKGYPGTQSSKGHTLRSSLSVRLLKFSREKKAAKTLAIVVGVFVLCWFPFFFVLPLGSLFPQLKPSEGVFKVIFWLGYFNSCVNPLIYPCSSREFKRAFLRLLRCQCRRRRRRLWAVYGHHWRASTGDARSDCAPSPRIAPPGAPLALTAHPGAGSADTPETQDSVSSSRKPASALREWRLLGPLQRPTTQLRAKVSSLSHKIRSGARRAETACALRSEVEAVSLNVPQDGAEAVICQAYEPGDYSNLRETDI

[3] = target: T3, Alpha-1A adrenergic receptor (Rattus norvegicus, UniProt P43140); test: Displacement of [3H]prazosin from rat salivary gland adrenergic alpha 1A receptor after 45 mins by liquid scintillation counter
T3 sequence (P43140 whole entry): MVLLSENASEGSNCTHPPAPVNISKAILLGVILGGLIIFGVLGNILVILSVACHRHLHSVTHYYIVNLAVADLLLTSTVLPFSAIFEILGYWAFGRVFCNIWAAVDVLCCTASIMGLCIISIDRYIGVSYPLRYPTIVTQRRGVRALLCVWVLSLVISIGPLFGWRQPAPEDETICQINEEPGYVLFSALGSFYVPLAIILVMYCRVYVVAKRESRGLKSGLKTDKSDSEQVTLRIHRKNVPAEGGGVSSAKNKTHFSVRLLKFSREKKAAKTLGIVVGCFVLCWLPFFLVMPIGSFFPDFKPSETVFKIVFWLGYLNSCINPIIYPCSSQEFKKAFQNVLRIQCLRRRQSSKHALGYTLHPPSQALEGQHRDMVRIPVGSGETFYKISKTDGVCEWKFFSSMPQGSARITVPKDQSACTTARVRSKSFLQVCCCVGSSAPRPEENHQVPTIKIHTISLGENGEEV

Oryctolagus cuniculus = test: Hypotensive activity in New Zealand albino rabbit adrenergic alpha1 receptor assessed as inhibition of phenylephrine-induced rabbit systemic vascular resistance at 100 ug/kg, iv administered as bolus dose; type: functional, organism-based
Summary of the method: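 Anaesthetised New Zealand albino rabbits of either sex (3.0 kg), given pentobarbital 40 mg/kg i.v. plus a 5 mg/kg top-up, tracheotomised, ventilated with room air and paralysed with pancuronium 1 mg/kg i.v. After 15–30 min stabilisation, phenylephrine dose-response curves (0.1–100 μg/kg, i.v.) were run with or without test compound given i.v. (0.1–100 μg/kg). Recording was continuous over 30 min. Systemic vascular resistance = MAP/cardiac output × 80 (dyn s/cm⁵).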

[4] = target: T1, Alpha-1A adrenergic receptor (Oryctolagus cuniculus); test: Ratio of BMY7378 KB to compound KB for rabbit aorta adrenergic alpha1A receptor assessed as inhibition of phenylephrine-induced constriction after 30 mins
[5] = target: T4, Alpha-1D adrenergic receptor (Rattus norvegicus, UniProt P23944); test: Antagonist activity at adrenergic alpha 1D receptor in rat thoracic aorta assessed as inhibition of noradrenaline-induced contraction after 1 hr; type: functional, tissue-based; conditions: read-out: pA2 (converted)
T4 sequence (P23944 whole entry): T2 sequence (whole entry)

Rattus norvegicus = organism: Rattus norvegicus; test: Selectivity ratio of Ki for rat liver adrenergic alpha1B receptor to Ki for rat salivary gland adrenergic alpha 1A
Summary of the method: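 [3H]-prazosin competition binding on rat liver membranes (α1B) and rat salivary gland membranes (α1A), about 150 µg protein, 45 min at 25 °C in 50 mM TRIS-HCl with 1 mM EDTA, pH 7.4. Radioligand was 0.1 nM (liver) or 0.06 nM (salivary). […] Filtration, then scintillation counting. Ki from IC50 by Cheng–Prusoff; ratio of the two Ki values.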

[6] = target: T5, Alpha-1B adrenergic receptor (Rattus norvegicus, UniProt P15823); test: Displacement of [3H]prazosin from rat liver adrenergic alpha1B receptor after 45 mins by liquid scintillation counter
T5 sequence (P15823 whole entry): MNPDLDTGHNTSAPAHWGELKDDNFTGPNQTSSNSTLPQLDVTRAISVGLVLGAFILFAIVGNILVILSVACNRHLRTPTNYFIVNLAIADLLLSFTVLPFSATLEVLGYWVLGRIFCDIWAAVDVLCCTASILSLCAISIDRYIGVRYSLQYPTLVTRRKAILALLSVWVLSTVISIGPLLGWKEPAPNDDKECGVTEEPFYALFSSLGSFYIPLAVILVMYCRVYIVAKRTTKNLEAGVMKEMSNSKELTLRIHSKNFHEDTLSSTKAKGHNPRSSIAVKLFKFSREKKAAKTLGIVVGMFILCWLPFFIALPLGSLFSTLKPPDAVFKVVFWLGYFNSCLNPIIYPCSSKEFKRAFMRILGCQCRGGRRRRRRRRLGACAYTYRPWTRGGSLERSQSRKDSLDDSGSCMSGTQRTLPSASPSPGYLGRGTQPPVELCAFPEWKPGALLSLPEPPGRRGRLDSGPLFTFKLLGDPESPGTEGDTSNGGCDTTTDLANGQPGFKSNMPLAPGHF

Compound | Kb [1] | also measured
Clc1ccc(N2CCN(CCc3ccc4c(c3)OCO4)CC2)cc1 | 1240 nM | –
COc1ccccc1N1CCN(CCc2ccc3c(c2)OCO3)CC1 | 18 nM | pKb [2]: 10.3; IC50 [3]: 0.269 nM; inhibition (Oryctolagus cuniculus): Active; Ratio [4]: 80; Kb [5]: 0.0251 nM; Ratio Ki (Rattus norvegicus): 40; IC50 [6]: 6.03 nM; Ki [6]: 5.55 nM
c1ccc(N2CCN(CCCOc3ccc4c(c3)OCO4)CC2)cc1 | 27500 nM | –
c1ccc(N2CCN(CCOc3ccc4c(c3)OCO4)CC2)cc1 | 10300 nM | –
c1ccc(N2CCN(CCc3ccc4c(c3)OCO4)CC2)cc1 | 270 nM | –
c1ccc(OCCN2CCN(c3ccccc3)CC2)cc1 | 7320 nM | –
c1ccc(N2CCN(Cc3ccc4c(c3)OCO4)CC2)cc1 | 25000 nM | –
COc1ccccc1N1CCN(CCN2C(=O)CC3(CCCC3)CC2=O)CC1 | 1450 nM | –
c1ccc(CCCCN2CCN(c3ccccc3)CC2)cc1 | 1420 nM | –
COc1cc2nc(N3CCN(C(=O)c4ccco4)CC3)nc(N)c2cc1OC | – | inhibition (Oryctolagus cuniculus): Active
c1ccc(CCCN2CCN(c3ccccc3)CC2)cc1 | 9380 nM | –
COc1ccc(N2CCN(CCc3ccc4c(c3)OCO4)CC2)cc1 | 870 nM | –
Fc1ccc(N2CCN(CCc3ccc4c(c3)OCO4)CC2)cc1 | 410 nM | –
COc1ccccc1N1CCN(CCCc2ccc3c(c2)OCO3)CC1 | 130 nM | –
c1ccc(CCN2CCN(c3ccccc3)CC2)cc1 | 1460 nM | –
c1ccc(N2CCN(CCCCc3ccc4c(c3)OCO4)CC2)cc1 | 9380 nM | –
c1ccc(N2CCN(CCCc3ccc4c(c3)OCO4)CC2)cc1 | 3800 nM | –
c1ccc(CN2CCN(c3ccccc3)CC2)cc1 | 25000 nM | –
